Assay results from ChEMBL document CHEMBL1125694, “Fluorinated sugar analogues of potential anti-HIV-1 nucleosides” (J Med Chem, 1991).
The source made the active and inactive calls. No cut-off for these calls is given here.

How the values were obtained:
Assay type in all cases: functional, cell-based
[1] = test system: H9; experiment: Compound was tested for anti-HIV activity in H9 cell line; Active; conditions: Homo sapiens
[2] = test system: H9; experiment: Anti-HIV activity in H9 cell line; Not active; conditions: Homo sapiens
[3] = test system: HL-60; experiment: Inhibition of human promyelocytic leukemic cell (HL-60) by […]-microculture tetrazolium assay
Procedure, shortened: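 HL-60 cells exposed 4 days to five or six concentrations of each nucleoside, in duplicate. Then PMS-XTT mixture (0.075 mM PMS with 1 mg/mL XTT) added for 6 h at 37 °C. Absorbance at 450 and 630 nm. Median inhibitory concentration (IC50) derived.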

[4] = test system: HL-60; experiment: Inhibition of human promyelocytic leukemic cell (HL-60) trypan blue exclusion assay
Procedure, shortened: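 HL-60 growth inhibition by trypan blue exclusion, five or six concentrations per nucleoside, in duplicate. Median inhibitory concentration (IC50) derived.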

[5] = test system: MT4; experiment: Compound was tested for anti-HIV activity in MT-4 cell line; Not active; conditions: Homo sapiens
[6] = test system: H9; experiment: Compound was tested for anti-HIV activity in H9 cell line; Not active; conditions: Homo sapiens

Row | Structure (SMILES) | IC50 [3] | IC50 [4] | Activity [1] | Activity [2] | Activity [5] | Activity [6]
1 | Nc1ccn([C@@H]2O[C@H](CO)C[C@@H]2F)c(=O)n1 |  |  | Active |  |  | 
2 | Cc1cn(C2OC(COC(c3ccccc3)(c3ccccc3)c3ccccc3)CC2F)c(=O)nc1N (centres undefined) | > 1000 µM | > 1000 µM |  | inactive |  | 
3 | Cc1cn([C@@H]2O[C@H](CO)[C@@H](O)[C@@H]2F)c(=O)[nH]c1=O [5-METHYL-2'-FLUOROARAURACIL] | > 1000 µM | > 1000 µM |  | inactive |  | 
4 | Cc1cn(C2OC(CO)C(F)C2F)c(=O)nc1N (centres undefined) | 234 µM | 123 µM |  | inactive |  | 
5 | CC(=O)OCC1OC(n2cc(C)c(=O)[nH]c2=O)CC1F (centres undefined) | > 1000 µM | > 1000 µM |  | inactive |  | 
6 | Cc1cn([C@@H]2O[C@H](CO)[C@@H](O)[C@@H]2O)c(=O)[nH]c1=O | > 1000 µM | > 1000 µM |  | inactive |  | 
7 | Cc1cn(C2OC(COC(c3ccccc3)(c3ccccc3)c3ccccc3)C(F)C2N=[N+]=[N-])c(=O)[nH]c1=O (centres undefined) | > 1000 µM | > 1000 µM |  | inactive |  | 
8 | Cc1cn([C@H]2C[C@H](OS(C)(=O)=O)[C@@H](COS(C)(=O)=O)O2)c(=O)[nH]c1=O | > 1000 µM | > 1000 µM |  | inactive |  | 
9 | Cc1cn(C2OC(COC(c3ccccc3)(c3ccccc3)c3ccccc3)C(N=[N+]=[N-])C2F)c(=O)[nH]c1=O (centres undefined) | > 1000 µM | > 1000 µM |  | inactive |  | 
10 | Cc1cn([C@@H]2O[C@H](COC(c3ccccc3)(c3ccccc3)c3ccccc3)[C@@H](OS(C)(=O)=O)[C@H]2OS(C)(=O)=O)c(=O)[nH]c1=O | > 1000 µM | > 1000 µM |  | inactive |  | 
11 | Cc1cn([C@@H]2O[C@H](CO)[C@@H](F)[C@H]2N=[N+]=[N-])c(=O)[nH]c1=O | > 1000 µM | > 1000 µM |  | inactive |  | 
12 | Cc1cn2c(nc1=O)O[C@@H]1C[C@H]2O[C@@H]1COS(C)(=O)=O | > 1000 µM | > 1000 µM |  | inactive |  | 
13 | Cc1cn(C2OC(COC(c3ccccc3)(c3ccccc3)c3ccccc3)C(F)C2F)c(=O)[nH]c1=O (centres undefined) | > 1000 µM | > 1000 µM |  | inactive |  | 
14 | Cc1cn2c(nc1=O)O[C@@H]1[C@H](F)[C@H]2O[C@@H]1COC(c1ccccc1)(c1ccccc1)c1ccccc1 | > 1000 µM | > 1000 µM |  | inactive |  | 
15 | Cc1cn2c(nc1=O)O[C@@H]1[C@H](F)[C@H]2O[C@@H]1COC(=O)c1ccccc1 | > 1000 µM | > 1000 µM |  | inactive |  | 
16 | Cc1cn([C@@H]2O[C@H](COC(c3ccccc3)(c3ccccc3)c3ccccc3)[C@@H](OS(C)(=O)=O)[C@@H]2F)c(=O)[nH]c1=O | > 1000 µM | > 1000 µM |  | inactive |  | 
17 | Cc1cn([C@@H]2O[C@H](CO)C[C@H]2F)c(=O)nc1N | > 1000 µM | > 1000 µM |  | inactive |  | 
18 | Cc1cn(C2OC(COC(c3ccccc3)(c3ccccc3)c3ccccc3)C(F)C2O)c(=O)[nH]c1=O (centres undefined) | > 1000 µM | > 1000 µM |  | inactive |  | 
19 | Cc1cn([C@@H]2O[C@H](COC(c3ccccc3)(c3ccccc3)c3ccccc3)[C@@H]3O[C@@H]32)c(=O)[nH]c1=O | > 1000 µM | > 1000 µM |  | inactive |  | 
20 | Cc1cn([C@@H]2O[C@H](CO)[C@@H](N=[N+]=[N-])[C@@H]2F)c(=O)[nH]c1=O |  |  |  | inactive | inactive | 
21 | Cc1cn([C@H]2C[C@H](F)[C@@H](CO)O2)c(=O)[nH]c1=O |  |  | Active |  |  | 
22 | Cc1cn(C2OC(COC(=O)c3ccccc3)C(F)C2F)c(=O)[nH]c1=O (centres undefined) | > 1000 µM | > 1000 µM |  | inactive |  | 
23 | Cc1cn([C@@H]2O[C@H](CO)[C@@H](OC(c3ccccc3)(c3ccccc3)c3ccccc3)[C@H]2OC(c2ccccc2)(c2ccccc2)c2ccccc2)c(=O)[nH]c1=O | > 1000 µM | > 1000 µM |  |  |  | inactive
24 | Cc1cn([C@@H]2O[C@H](CO)C=C2F)c(=O)[nH]c1=O | > 1000 µM | > 1000 µM |  | inactive |  | 
25 | Cc1cn([C@@H]2O[C@H](COC(=O)c3ccccc3)[C@@H](OS(C)(=O)=O)[C@@H]2F)c(=O)[nH]c1=O | > 1000 µM | > 1000 µM |  | inactive |  | 

More lines, main results first:

Row | IC50 [3] | IC50 [4] | Structure (SMILES) | Activity [1] | Activity [2] | Activity [5] | Activity [6]
26 | > 1000 µM | > 1000 µM | Cc1cn(C2OC(COC(c3ccccc3)(c3ccccc3)c3ccccc3)C(N=[N+]=[N-])C2O)c(=O)[nH]c1=O (centres undefined) |  | inactive |  | 
27 | > 1000 µM | > 1000 µM | Cc1cn([C@@H]2O[C@H](COC(c3ccccc3)(c3ccccc3)c3ccccc3)C[C@H]2F)c(=O)[nH]c1=O |  | inactive |  | 
28 | > 1000 µM | > 1000 µM | Cc1cn(C2OC(COC(=O)c3ccccc3)C(F)C2F)c(=O)[nH]c1=S (centres undefined) |  | inactive |  | 
29 | > 1000 µM | > 1000 µM | Cc1cn([C@@H]2O[C@H](CO)[C@@H](N=[N+]=[N-])[C@H]2F)c(=O)[nH]c1=O |  | inactive |  | 
30 | > 1000 µM | > 1000 µM | Cc1cn2c(nc1=O)O[C@H]1[C@H](O)[C@@H](COC(c3ccccc3)(c3ccccc3)c3ccccc3)O[C@H]12 |  | inactive |  | 
31 | > 1000 µM | > 1000 µM | Cc1cn(C2CC(F)C(COS(C)(=O)=O)O2)c(=O)[nH]c1=O (centres undefined) |  | inactive |  | 
32 | > 1000 µM | > 1000 µM | Cc1cn([C@@H]2O[C@H](CO)C[C@H]2F)c(=O)[nH]c1=O |  | inactive |  | 
33 | > 1000 µM | > 1000 µM | Cc1cn(C2OC(COC(c3ccccc3)(c3ccccc3)c3ccccc3)CC2F)c(=O)nc1-n1cncn1 (centres undefined) |  | inactive |  | 
34 | > 1000 µM | > 1000 µM | Cc1cn2c(nc1=O)OC1CC(COC(c3ccccc3)(c3ccccc3)c3ccccc3)OC12 (centres undefined) |  | inactive |  | 
35 | > 1000 µM | > 1000 µM | Cc1cn([C@@H]2O[C@H](CO)[C@@H](F)[C@H]2F)c(=O)[nH]c1=O |  | inactive |  | 
36 | > 1000 µM | > 1000 µM | Cc1cn(C2OC(CO)C[C@@H]2F)c(=O)[nH]c1=O (some centres undefined) |  | inactive |  | 
37 | > 1000 µM | > 1000 µM | Cc1cn(C2OC(COC(c3ccccc3)(c3ccccc3)c3ccccc3)CC2O)c(=O)[nH]c1=O (centres undefined) |  | inactive |  | 
38 | > 1000 µM | > 1000 µM | Cc1cn([C@@H]2O[C@H](CO)[C@@H](F)[C@@H]2F)c(=O)[nH]c1=O |  | inactive |  | 
39 | > 1000 µM | > 1000 µM | Cc1cn2c(nc1=O)O[C@@H]1C[C@H]2O[C@@H]1CO |  | inactive |  | 
40 | > 1000 µM | > 1000 µM | Cc1cn([C@@H]2O[C@H](COC(c3ccccc3)(c3ccccc3)c3ccccc3)[C@H](O)[C@H]2F)c(=O)[nH]c1=O |  | inactive |  | 
41 | > 1000 µM | > 1000 µM | Cc1cn([C@@H]2O[C@H](COC(=O)c3ccccc3)[C@@H](O)[C@@H]2F)c(=O)[nH]c1=O |  | inactive |  | 
42 | > 1000 µM | > 1000 µM | Cc1cn([C@@H]2O[C@H](COC(c3ccccc3)(c3ccccc3)c3ccccc3)[C@H](O)[C@H]2N=[N+]=[N-])c(=O)[nH]c1=O |  | inactive |  | 
43 | > 1000 µM | > 1000 µM | Cc1cn2c(nc1=O)O[C@H]1[C@H](OC(=S)n3ccnc3)[C@@H](COC(c3ccccc3)(c3ccccc3)c3ccccc3)O[C@H]12 |  | inactive |  | 
